Drawing on ChEMBL document CHEMBL3352530, “Nitrogen-containing dihydro-β-agarofuran derivatives from Tripterygium wilfordii” (J Nat Prod, 2014), this text covers IC50 for six compounds.

Test [1] relates to PBMC. Description: Immunosuppressive activity in anti-CD3/anti-CD28-induced human PBMC after 96 hrs by flow cytometry. Format: functional, cell-based. Summed up:
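Healthy-donor PBMCs isolated by Lymphoprep density-gradient centrifugation, held in complete medium at 10⁶ cells/mL. Stimulated with plate-bound anti-CD3 (2 μg/mL) plus soluble anti-CD28 (1 μg/mL) monoclonal antibodies. Incubated 96 h with varying compound concentrations in DMSO (less than 0.025%) or vehicle alone. Proliferation measured by flow cytometry.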

Test [2] relates to PBMC. Description: Cytotoxicity against human PBMC after 96 hrs by flow cytometry. The format is cell-based. The procedure, abridged: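 PBMCs isolated from healthy donors by Lymphoprep density-gradient centrifugation and resuspended in complete medium. Cells at 10⁶ cells/mL incubated without stimulation for 96 h with different concentrations of compound or vehicle alone. Cell survival read by flow cytometry.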
For orientation: Flow cytometry measures light scatter and fluorescence of single cells or particles in a stream.

For the compound `CC(=O)OC[C@]12[C@H](OC(C)=O)[C@H](OC(C)=O)[C@@H]3[C@@H](O)[C@@]14O[C@@]3(C)COC(=O)c1cccnc1[C@@H](C)[C@H](C)C(=O)O[C@@H]([C@H](OC(=O)c1ccccc1)[C@@H]2OC(C)=O)[C@]4(C)O`, the IC50 in test [1] is 32.9 µM; in test [2] it was 56.3 µM.

Consider `CC(=O)O[C@@H]1[C@@H]2[C@@H](OC(C)=O)[C@@]34O[C@@]2(C)COC(=O)c2cccnc2CC[C@](C)(OC(=O)c2ccoc2)C(=O)O[C@@H]([C@H](O)[C@H](O)[C@@]3(CO)[C@@H]1O)[C@]4(C)O`, for which the IC50 was 8.67 µM in test [1] and over 100 µM in test [2].

As to `CC(=O)OC[C@]12[C@H](OC(C)=O)[C@H](OC(C)=O)[C@@H]3[C@@H](OC(C)=O)[C@@]14O[C@@]3(C)COC(=O)c1cccnc1CC[C@](C)(OC(=O)c1ccoc1)C(=O)O[C@@H]([C@H](OC(=O)c1ccoc1)[C@@H]2OC(C)=O)[C@]4(C)O`, the IC50 in test [1] came out at 4.95 µM; in test [2], 26.4 µM.

Take `CC1(C)O[C@]23[C@H](OC(=O)c4cccnc4)[C@H]1C[C@@H](OC(=O)/C=C\c1ccccc1)[C@]2(CO)[C@@H](OC(=O)c1ccccc1)CC[C@]3(C)O`: the IC50 in test [1] turned out to be 24.7 µM; in test [2], 57.6 µM.

`CC(=O)OC[C@]12[C@H](OC(C)=O)[C@H](OC(C)=O)[C@@H]3[C@@H](OC(C)=O)[C@@]14O[C@@]3(C)COC(=O)c1cccnc1CCC(C)(O)C(=O)O[C@@H]([C@H](OC(C)=O)[C@@H]2OC(C)=O)[C@]4(C)O` (some centres not stated) [ALATUSININE]: the IC50 in test [1] is 45.9 µM; in test [2], 75.7 µM.

With `COc1c(C)c2c(c(O)c1C/C=C(\C)CCC(=O)O)C(=O)OC2` [MYCOPHENOLIC ACID], the results for the IC50 in test [1] and in test [2] were 0.18 µM and over 100 µM, respectively.

For orientation: IC50 means the midpoint of a concentration-inhibition curve. A higher IC50 goes with weaker potency.
